# Results collected from several papers.
assay,system,conditions,endpoint,result,SMILES
metabolic stability,"mouse, liver microsomes","1 µM, pH 7.4",microsomal CLint,39 µL/min/mg,O=c1c2c([nH]c3ccc(Oc4ccc(OC(F)(F)F)cc4)cc13)CCCC2
,"rat, plasma","intravenous, 2 mg/kg",Vd,1 L/kg,CNS(=O)(=O)c1ccc(Nc2ncc(C(F)(F)F)c([C@H]3CC[C@@](C)(O)CC3)n2)c(C)c1
metabolic stability,"mouse, liver microsomes","1 µM, pH 7.4",microsomal CLint,6.76 µL/min/mg,O=c1c2ccc(OCc3ccc(C(F)(F)F)cc3)cc2[nH]c2cc(Cl)cc(F)c12
,"male Sprague-Dawley rat, plasma","oral, 5 mg/kg, single dose",Vd/F,20 L/kg,C[C@H]1Oc2cc(cnc2N)-c2c(nn(C)c2C#N)CN(C)C(=O)c2ccc(F)cc21
metabolic stability,"mouse, liver microsomes",,scaled CLint,694 mL/min/kg,CNCCNC(=O)c1cc(C(C)C)nc2c1cnn2C(C)C
metabolic stability,"mouse, liver microsomes","1 µM, pH 7.4",microsomal CLint,24.3 µL/min/mg,O=c1c2ccc(Oc3cccc(OC(F)(F)F)c3)cc2[nH]c2cc(Cl)cc(F)c12
metabolic stability,"mouse, liver microsomes",,microsomal CLint,7 µL/min/mg,CC1(C)NC(=O)N(c2ccc(F)c(F)c2)C1=O
,"rat, plasma","intravenous, 2 mg/kg",Vd,4 L/kg,CNS(=O)(=O)c1ccc(Nc2ncc3cc(Cl)c(=O)n(C4CCCC4)c3n2)c(C)c1
metabolic stability,"mouse, liver microsomes","1 µM, pH 7.4",microsomal CLint,0.59 µL/min/mg,O=c1c2ccc(OCc3cccc(C(F)(F)F)c3)cc2[nH]c2ccc(Cl)c(F)c12
,"rat, plasma","intravenous, 2 mg/kg",Vd,18 L/kg,Cc1cc(S(=O)(=O)NC2CC(N3CCN(CC4CCN(c5ccc6c(c5F)n(C)c(=O)n6C5CCC(=O)NC5=O)CC4)CC3)C2)ccc1Nc1ncc(C(F)(F)F)c(N2CCCC(C)(O)C2)n1 (centres unmarked)
metabolic stability,"mouse, liver microsomes",,scaled CLint,75.6 mL/min/kg,CC(C)n1ncc2c(C(=O)NC(C)(C)CN)cc(C3CC3)nc21
,"rat, plasma","intravenous, 2 mg/kg",Vd,82 L/kg,Cc1cc(S(=O)(=O)NC2CC(N3CCN(CC4CCN(c5cccc6c5n(C)c(=O)n6C5CCC(=O)NC5=O)CC4)C4(CC4)C3)C2)ccc1Nc1ncc(C(F)(F)F)c(N2CCC[C@](C)(O)C2)n1 (some centres unmarked)
metabolic stability,"mouse, liver microsomes",,microsomal CLint,7 µL/min/mg,CCC(F)(F)c1cc(N2C(=O)NC(C)(C)C2=O)ccc1F
metabolic stability,"mouse, liver microsomes",,scaled CLint,195 mL/min/kg,CC(C)c1cc(C(=O)NCCN2CCCC2)c2cnn(C(C)C)c2n1
